Published values gathered from unrelated publications.
Lines come from different studies, so protocols differ.
Target: Serine/threonine-protein kinase 38 (STK38, Homo sapiens, UniProt Q15208)

| SMILES | observed | mode | technique | cell line | concentration | measurement | result |
| --- | --- | --- | --- | --- | --- | --- | --- |
| CCC1(CC)NC(=O)c2c(c3ccc(Cl)c(Cl)c3n2C)C1C#N (stereo not drawn) | thermal stability | – | DSF | – | 10 µM | ΔTm | 1.1 °C |
| O=C(Nc1cnn(-c2csc(C(=O)NC3COC3)c2)c1)Nc1c(F)cccc1Cl | enzyme activity | inhibitor | – | – | 5 µM | remaining activity | 95.5% |
| CCCOc1ccc([C@@H]2[C@@H](C(=O)O)[C@H](c3ccc4c(c3)OCO4)CN2CC(=O)Nc2c(CC)cccc2CC)cc1 | cell-free assay | – | competition with immobilised ligand | – | 1 µM | remaining binding | 83% |
| N#CC1c2c([nH]c3c(Cl)c(Cl)ccc23)C(=O)NC12CCCCC2 (racemic) | thermal stability | – | DSF | – | 10 µM | ΔTm | 0.6 °C |
| O=C1Nc2ccc(Cl)cc2C1=Cc1cc(Cl)c(O)c(Cl)c1 | cell-free assay | – | – | – | 0.5 µM | remaining signal | 85.4% |
| O=S(=O)(NC1CCC(c2cc(F)ccc2F)(S(=O)(=O)c2ccc(Cl)cc2)CC1)C(F)(F)F (stereo not drawn) | cell-free assay | – | competition with immobilised ligand | – | 1 µM | remaining binding | 100% |
| CC1(C)NC(=O)c2[nH]c3c(Cl)c(Cl)ccc3c2C1C#N (stereo not drawn) | thermal stability | – | DSF | – | 10 µM | ΔTm | -0.1 °C |
| CCN1CCN(Cc2ccc(NC(=O)c3ccc(C)c(Oc4ccnc5[nH]ccc45)c3)cc2C(F)(F)F)CC1 | target engagement in cells | inhibitor | chemoproteomics | A-375 | 5 µM | inhibition | -0.846% |
| Cn1c2c(c3ccc(Cl)c(Cl)c31)C(C#N)C(C)(C)NC2=O (stereo not drawn) | thermal stability | – | DSF | – | 10 µM | ΔTm | 0.1 °C |
| Cc1ccc(C(=O)Nc2ccc(CN3CCN(C)CC3)c(C(F)(F)F)c2)cc1C#Cc1cnc2cccnn12 | enzyme activity | inhibitor | – | – | 23.5 nM | remaining activity | 78% |
| CN([C@@H]1CCc2c(CC(=O)O)c3cc(S(C)(=O)=O)ccc3n2C1)S(=O)(=O)c1ccc(F)cc1 | cell-free assay | – | competition with immobilised ligand | – | 1 µM | remaining binding | 85% |
| Cn1c2c(c3ccc(Cl)c(Cl)c31)C(C#N)C1(CCNCC1)NC2=O (racemic) | thermal stability | – | DSF | – | 10 µM | ΔTm | 0.4 °C |
| CCC(=N\O)/C(C)=C/c1ccc(F)cc1 | cell-free assay | – | competition with immobilised ligand | – | 1 µM | remaining binding | 94% |
| CN1CCC2(CC1)NC(=O)c1c(c3ccc(Cl)c(Cl)c3n1C)C2C#N (racemic) | thermal stability | – | DSF | – | 10 µM | ΔTm | 0 °C |
| C[C@H](c1ccnc(Nc2nc3ccc(-c4cc(N(C)C)ncn4)cc3[nH]2)c1)N1CCN(C(=O)CC(F)(F)F)CC1 | cell-free assay | – | competition with immobilised ligand | – | 0.1 µM | remaining binding | 100% |
| C[S+]([O-])c1ccc(-c2nc(-c3ccncc3)c(-c3ccc(F)cc3)[nH]2)cc1 (stereo not drawn) | cell-free assay | – | – | – | 0.5 µM | remaining signal | 105% |
| NS(=O)(=O)c1cc(NC(=O)C2(c3ccccc3Cl)CC2)ccc1Oc1cccc(Cl)c1 | cell-free assay | – | competition with immobilised ligand | – | 1 µM | remaining binding | 81% |
| O=C(Nc1cnn(-c2csc(C(=O)NC3COC3)c2)c1)Nc1ccccc1Cl | enzyme activity | inhibitor | – | – | 5 µM | remaining activity | 99.2% |
